Source: PubChem
Rows were chosen to be rich in hits. Some 2.4% of all compounds tested hit in one or more screens of this group.
Runt-CBFb FRET – inhibitors of RUNX1 Runt–CBFb binding, primary screen, biochemical, FRET, Cerulean-Runt, Venus-CBFb, uHTS | actives 0.46% (n = 220,000) | Runt-related transcription factor 1 (Homo sapiens) + Core-binding factor subunit beta … | AID 1496, 2009 | Cerulean-Runt/Venus-CBFb FRET ratio 530/480, 1 h | inhibition, % at 20 µM;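 active means inhibition over about 50% at 20 µM in the single-dose screen, limit read from the data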;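 further: 0% = DMSO wells and 100% = excess unlabeled CBFb competitor control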
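Schedule: protein complex preformed 1 h, compound exposure 1 h, room temperature, dark; test system: Cerulean-labeled Runt domain protein; amount: 100 nM per protein; buffer or medium: Tris 50 mM pH 7.5, KCl, K2SO4, 0.01% BSA; read-out: loss of energy transfer signal; detection: FRET fluorescence; controls: 5 µM unlabeled CBFb as full-inhibition high control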
RanGTP-Imp inh – inhibitors of RanGTP-importin-beta interaction, primary screen, biochemical, FRET, CFP-Ran, YFP-importin-beta, homogeneous; Ran GTPase (GTP-bound) - importin-beta complex; cell-free CFP-Ran/YFP-importin-beta FRET ratio; inhibition, % (test concentration not listed); actives 1.1% (n = 300,000); AID 2216, 2009;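 active means more than half of the replicate wells show a fall in the fluorescence ratio signal beyond about 16%, limit read from the data, passing the limit was not always enough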;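 further: 0% = DMSO wells and 100% = Ran loaded with GDP instead of GTP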
Runt-SMMHC FRET – inhibitors of RUNX1 Runt–CBFb-SMMHC binding, primary screen, biochemical, FRET, Cerulean-Runt, Venus-CBFb-SMMHC, uHTS; actives 0.74% (n = 220,000); Runt-related transcription factor 1 (Homo sapiens) + Core-binding factor subunit beta …; Cerulean-Runt/Venus-CBFb-SMMHC FRET ratio 530/480, 1 h; inhibition, % at 20 µM;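 active means mean inhibition across duplicate retests at 20 µM reaching about 50%, limit read from the data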;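 further: 0% = DMSO wells and 100% = wells with excess untagged CBFb-SMMHC; inhibitors lower the FRET ratio by blocking Runt binding to CBFb-SMMHC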
EBV gp42 block – Epstein-Barr virus gp42 inhibitors, primary screen, biochemical, uHTS, fluorescence polarization. actives 0.42% (n = 220,000). inhibition, % (tested at 21.74 µM). Fluorescence polarization binding assay, mP read-out. AID 1085, 2008. Glycoprotein 42 (Epstein-Barr virus (strain AG876)), Q1HVG2; in the data active means inhibition above about 50%
MEX-5 binding – MEX-5 zinc finger RNA-binding disruptors – biochemical, C. elegans, fluorescence polarization, MLPCN library, primary screen. Zinc finger protein mex-5 (Caenorhabditis elegans), Q9XUB2. MEX-5/FITC-TCR2 RNA binding; hits give low values. activity score (negative = inhibition of binding), % at 10 µM. actives 0.38% (n = 300,000);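 active means inhibition past about -25% in most replicates, and total fluorescence under double the plate's negative control median, limit read from the data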;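 further: 0% = DMSO and -100% = 5 µM competing unlabeled TCR2 RNA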
LANA-H2A inh – blockers of LANA interaction with H2A/H2B – biochemical, FP readout, HTS, primary screen; AID 2629, 2010; actives 0.6% (n = 320,000); cell-free LANA-H2A/H2B peptide, fluorescence polarization; inhibition, % (no concentration beside the values); Protein LANA1 (Human herpesvirus 8 type P (isolate GK18)), Q9QR71; in the data active means inhibition mostly above about 10%, no sharp cut-off; inactive means mostly below about 6.7%
Target sequence (Q9QR71 whole entry, looked up): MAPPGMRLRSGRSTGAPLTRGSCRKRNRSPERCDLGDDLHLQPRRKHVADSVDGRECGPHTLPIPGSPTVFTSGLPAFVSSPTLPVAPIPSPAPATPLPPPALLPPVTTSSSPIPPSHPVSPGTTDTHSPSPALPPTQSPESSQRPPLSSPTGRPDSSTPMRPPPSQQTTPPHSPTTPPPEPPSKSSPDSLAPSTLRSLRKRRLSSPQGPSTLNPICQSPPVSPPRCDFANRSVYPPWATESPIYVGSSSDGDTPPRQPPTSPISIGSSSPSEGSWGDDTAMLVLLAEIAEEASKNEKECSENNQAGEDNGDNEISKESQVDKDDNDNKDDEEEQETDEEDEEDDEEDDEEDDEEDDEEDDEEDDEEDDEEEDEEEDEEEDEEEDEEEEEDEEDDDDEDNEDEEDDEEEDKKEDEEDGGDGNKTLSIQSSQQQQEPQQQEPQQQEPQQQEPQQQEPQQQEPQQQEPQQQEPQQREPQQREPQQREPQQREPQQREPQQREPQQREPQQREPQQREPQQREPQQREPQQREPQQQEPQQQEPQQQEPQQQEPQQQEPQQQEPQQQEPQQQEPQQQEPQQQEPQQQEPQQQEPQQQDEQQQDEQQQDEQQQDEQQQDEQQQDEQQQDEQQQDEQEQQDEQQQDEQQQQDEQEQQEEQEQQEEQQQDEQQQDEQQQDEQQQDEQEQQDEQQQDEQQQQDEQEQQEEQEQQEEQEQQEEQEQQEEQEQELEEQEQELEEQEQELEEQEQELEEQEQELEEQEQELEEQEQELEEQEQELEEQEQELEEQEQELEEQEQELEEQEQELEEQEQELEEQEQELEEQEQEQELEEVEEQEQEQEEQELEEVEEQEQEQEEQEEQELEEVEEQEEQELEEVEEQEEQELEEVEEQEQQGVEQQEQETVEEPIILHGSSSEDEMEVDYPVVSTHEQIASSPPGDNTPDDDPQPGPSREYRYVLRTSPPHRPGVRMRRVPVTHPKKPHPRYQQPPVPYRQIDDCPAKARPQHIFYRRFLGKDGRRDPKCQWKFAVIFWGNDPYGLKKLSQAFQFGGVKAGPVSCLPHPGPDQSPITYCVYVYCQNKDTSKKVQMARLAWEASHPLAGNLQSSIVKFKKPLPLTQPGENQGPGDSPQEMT
* hit, by the source's call; ? = inconclusive; / = no result given; ! = not confirmed by another sample.

SMILES | Runt-CBFb FRET | RanGTP-Imp inh | Runt-SMMHC FRET | EBV gp42 block | MEX-5 binding | LANA-H2A inh
CCCc1cc(-n2ccnc2)n2c(nc3ccccc32)c1C#N | 88.5* | ? | 61.6* | -83.8 | 2.4 | -3.9
CC(=O)Nc1nc(C)c(-c2csc(Nc3cccc(C(C)=O)c3)n2)s1 | / | -6.1 | / | / | 1.7 | -0.3
NC(=O)c1sc2nnc(-c3ccccc3)c(-c3ccccc3)c2c1N | -9.5 | -11.1 | -48.9 | -6.2 | -53.3* | 0.7
COC(=O)C/C(N)=C(\C#N)C(=O)OC | 2.0 | 5.1 | 0.5 | -6.7 | 0.1 | 0.8
COC(=O)C1=C(C)NC2=C(C(=O)CC(C)(C)C2)C1c1cccc(C)n1 (stereo not drawn) | 35.1 | 9.2 | 86.7* | -22.1 | 0.4 | 0.1
CC(Sc1ccc(S(=O)(=O)N2CCOCC2)cn1)C(=O)Nc1ccc(Cl)cc1Cl (stereo not drawn) | / | / | / | / | / | 23.7*
CC(=O)Nc1nnc(S(=O)(=O)N2CCN(c3ccc(Cl)cc3[N+](=O)[O-])CC2)s1 | / | -0.3 | / | / | -1.4 | -0.9
CC(C)CC(NC(=O)C(NC(=O)OC(C)(C)C)C(C)C)C(=O)NC(CCC(=O)OCc1ccccc1)C(N)=O (stereo not drawn) | -4.9 | 0.0 | -3.8 | -7.7 | -1.1 | 21.0*!
c1ccc2[nH]c(SN3CCOCC3)nc2c1 | 3.6 | / | 62.0* | -81.2 | / | /
CCOP1(=O)OCC2OC(n3cnc4c(N)ncnc43)C(O)C2O1 (stereo not drawn) | 0.2 | 0.9 | 0.3 | -12.3 | 0.6 | 1.0
NCc1cc2c3c(c1)CCCN3CCC2 | / | 13.1 | / | / | -2.2 | -5.5
O=C(O)CSc1cc(NS(=O)(=O)c2ccc(Br)cc2)c2ccccc2c1O | / | 3.2 | / | / | -71.0* | 1.5
Cc1ccc(C)c(OCCn2cc(/C=C(\C#N)C(=O)NCc3ccco3)c3ccccc32)c1 | 18.9 | 4.4 | 63.1* | -7.3 | -1.2 | 11.5
Cc1cc(=O)oc2c(CN3CCN(C)CC3)c(O)c(Cl)cc12 | 97.2* | 14.1 | 136.2* | -23.9 | -0.3 | -3.8
Cc1ccc(C(=O)NCCn2c(N)c(C#N)c3nc4ccccc4nc32)cc1 | 97.7* | 58.4* | 78.7* | -28.4 | -5.0 | -1.1
COc1ccccc1-c1cc(C(=O)NCc2ccccc2)no1 | -4.0 | -1.1 | -0.1 | -2.6 | -1.2 | -1.9
Cc1cc(C)c(S(=O)(=O)NC2CCN(Cc3ccccc3)CC2)c(C)c1 | 1.5 | 8.2 | 0.0 | -17.3 | 2.6 | 3.4
CC(=O)Nc1ccc(S(=O)(=O)NCc2nc(-c3ccc(C)cc3)no2)cc1 | / | 6.1 | / | / | -0.7 | -3.6
CCS(=O)(=O)CCn1c([N+](=O)[O-])cnc1C | -2.5 | 7.0 | 2.6 | -12.2 | -1.9 | 10.8*
CCCOc1cccc(C2C(C(=O)c3ccco3)=C(O)C(=O)N2c2nnc(C)s2)c1 (stereo not drawn) | / | -11.5 | / | / | -32.1* | -1.8
COC(=O)c1ccc(NC(C)=O)cc1O | -0.7 | / | -0.1 | -9.3 | / | /
Cc1cn(S(=O)(=O)c2ccccc2[N+](=O)[O-])cn1 | -1.2 | 4.0 | 1.0 | -3.4 | 1.2 | -0.8
CCc1ccccc1NC(=O)NC1CC2CCC(C1)N2Cc1ccco1 (stereo not drawn) | 0.2 | 5.5 | 2.6 | 3.2 | 0.1 | -1.8
CC(C)C[C@H](NC(=O)N1CCn2c1nc1ccccc12)C(=O)NCC1CCCO1 (stereo partly drawn) | / | 20.7* | / | / | -1.5 | 3.5
Cc1[nH]c2ccccc2c1/C=N/NC(=S)NC(C)C | 9.3 | ? | 6.7 | 2.5 | -26.2* | -0.5
